Columns and labels:
[1] = molecular target: T1, Type-1 angiotensin II receptor (Oryctolagus cuniculus, UniProt P34976); assay: Antagonistic ability of angiotensin II to contract rabbit aorta; format: functional, tissue-based; conditions: read-out: pA2 (converted)
T1 sequence (P34976 whole entry): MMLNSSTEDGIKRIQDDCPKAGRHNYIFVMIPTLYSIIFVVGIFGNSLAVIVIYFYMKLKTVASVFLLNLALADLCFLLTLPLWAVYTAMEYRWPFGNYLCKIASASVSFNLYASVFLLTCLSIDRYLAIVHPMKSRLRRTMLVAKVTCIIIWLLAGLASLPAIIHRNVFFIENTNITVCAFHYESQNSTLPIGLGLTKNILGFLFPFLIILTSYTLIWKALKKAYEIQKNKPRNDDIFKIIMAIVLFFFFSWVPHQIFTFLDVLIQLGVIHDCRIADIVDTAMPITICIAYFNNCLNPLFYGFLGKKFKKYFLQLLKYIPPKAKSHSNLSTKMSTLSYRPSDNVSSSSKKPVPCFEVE
How it was run: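 Angiotensin II contraction of rabbit aortic rings. Full pA2 from several drug concentrations by Schild plot (log drug concentration vs log(EC50 ratio-1)); EC50 ratio is the angiotensin II EC50 with drug over that without drug.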

[2] = tested on: Rattus norvegicus; assay: % decrease in blood pressure after 4 hours in male rats at a dose of 3 mg/kg by using Renal artery hypertensive model; format: functional
How it was run: (§1)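 Male Sprague-Dawley rats (300-350 g) were made hypertensive by renal artery ligation and used on day 6 or 7 after ligation. Arterial pressure was measured from an indwelling femoral artery catheter, with blood pressure and heart rate recorded on line. Read-out is % decrease in blood pressure at 4 h, ±SEM, with number of rats.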

[3] = Bioavailability after oral dose of […]; format: ADME, organism-based; conditions: eutheria, in vivo
[4] = tested on: Rattus norvegicus; assay: % decrease in blood pressure after 4 hours at a dose of 10 mg/kg in male rats by using Renal artery hypertensive model; format: functional; how it was run: as §1
[5] = Tmax value after oral dose of 10 mg/kg; format: ADME, organism-based; parameters: dose 10 mg/kg, route oral; conditions: in vivo
How it was run: (§2)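 Male Sprague-Dawley-derived rats. Compound was given in normal saline at 1 mL/kg, either as a slow iv bolus into the jugular vein or orally by gavage. Plasma underwent liquid-liquid extraction and reverse-phase HPLC. Terminal elimination half-life and time of observed peak concentration were taken from the profiles.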

[6] = Volume of distribution of the terminal phase (CLp+ plasma elimination rate constant) after intravenous dose of 3.87 mg/kg; format: ADME, organism-based; parameters: dose 3.87 mg/kg, route intravenous; conditions: read-out: Vbeta
How it was run: (§3)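 Jugular-vein slow iv bolus (normal saline, 1 mL/kg) in male Sprague-Dawley-derived rats. Plasma was sampled via the tail vein at 0.1–24 h and measured by reverse-phase HPLC after liquid-liquid extraction. Central volume was taken as dose divided by plasma concentration at time zero. Terminal-phase volume was derived from clearance and the plasma elimination rate constant.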

[7] = Half-life period of compound after intravenous dose of 3.87 mg/kg; format: ADME, organism-based; parameters: dose 3.87 mg/kg, route intravenous; conditions: in vivo; how it was run: as §2
[8] = Cmax value after oral dose of 3.87 mg/kg; format: ADME, organism-based; parameters: dose 3.87 mg/kg, route oral; conditions: in vivo
How it was run: (§4)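 Male Sprague-Dawley-derived rats were dosed with compound in normal saline (1 mL/kg), by gavage or as a slow IV bolus into the jugular vein. Heparinized tail-vein blood was taken at 0.25-24 h, extracted liquid-liquid and assayed by reverse-phase HPLC. Cmax is the observed peak concentration and AUC is mean (SEM). F compares oral with IV AUC, corrected for dose and assuming dose proportionality.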

[9] = Tmax value after oral dose of […]; format: ADME, organism-based; conditions: in vivo
[10] = Area under curve after oral dose of 3.87 mg/kg; format: ADME, organism-based; parameters: dose 3.87 mg/kg, route oral; conditions: in vivo; how it was run: as §4
[11] = Area under curve after oral dose of […]; format: ADME, organism-based; conditions: in vivo
[12] = Tmax value after oral dose of 3.87 mg/kg; format: ADME, organism-based; parameters: dose 3.87 mg/kg, route oral; conditions: in vivo; how it was run: as §2
[13] = Area under curve after oral dose of 10 mg/kg; format: ADME, organism-based; parameters: dose 10 mg/kg, route oral; conditions: in vivo; how it was run: as §4
[14] = Volume of distribution of central compartment (dose+ plasma concentration at time zero) after intravenous dose of 3.87 mg/kg; format: ADME, organism-based; parameters: dose 3.87 mg/kg, route intravenous; conditions: read-out: VI; how it was run: as §3
[15] = Cmax value after oral dose of 10 mg/kg; format: ADME, organism-based; parameters: dose 10 mg/kg, route oral; conditions: in vivo; how it was run: as §4
[16] = molecular target: T2, Type-1 angiotensin II receptor A (Rattus norvegicus, UniProt P25095); assay: Binding affinity against angiotensin II receptor from rat liver
T2 sequence (P25095 whole entry): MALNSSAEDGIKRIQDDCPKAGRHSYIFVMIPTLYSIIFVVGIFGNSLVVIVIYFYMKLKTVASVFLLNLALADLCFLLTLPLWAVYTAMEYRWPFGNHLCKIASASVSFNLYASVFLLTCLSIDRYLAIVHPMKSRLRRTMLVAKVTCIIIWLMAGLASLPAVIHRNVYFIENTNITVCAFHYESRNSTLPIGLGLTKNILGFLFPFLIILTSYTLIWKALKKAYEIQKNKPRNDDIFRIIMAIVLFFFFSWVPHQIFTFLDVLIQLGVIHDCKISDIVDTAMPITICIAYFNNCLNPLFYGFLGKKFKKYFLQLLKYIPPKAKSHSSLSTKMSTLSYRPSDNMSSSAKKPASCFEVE
How it was run: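 Rat liver membranes were incubated with [125I]-saralasin to measure angiotensin II type 1 receptor binding. Nonspecific binding was defined with 1 µM angiotensin.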

[17] = Plasma clearance after intravenous dose of 3.87 mg/kg; format: ADME, organism-based; parameters: dose 3.87 mg/kg, route intravenous; conditions: read-out: Clp
How it was run: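 Male Sprague-Dawley-derived rats received a slow iv bolus into the jugular vein of the compound in normal saline (1 mL/kg). Tail-vein heparinized blood was drawn from 0.1 to 24 h and assayed by reverse-phase HPLC after liquid-liquid extraction. Total plasma clearance was calculated as dose divided by AUC and reported as mean (SEM).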

[18] = Bioavailability after oral dose of 10 mg/kg; format: ADME, organism-based; conditions: eutheria, in vivo; how it was run: as §4
[19] = Bioavailability after oral dose of 3.87 mg/kg; format: ADME, organism-based; conditions: eutheria, in vivo; how it was run: as §4
[20] = Cmax value after oral dose of […]; format: ADME, organism-based; conditions: in vivo
[21] = tested on: Rattus norvegicus; assay: % decrease in blood pressure after 4 hours in male rats at a dose of 1 mg/kg by using Renal artery hypertensive model; format: functional; how it was run: as §1

CCc1cc(OCc2ccc(-c3ccccc3-c3nn[nH]n3)cc2)c2nc(OC(C)C)ccc2n1
Kb [1]: 0.1 nM

CCCCN(Cc1ccc(-c2ccccc2-c2nn[nH]n2)cc1)c1ncncc1C(=O)O.Cl
Decrease in blood pressure [2]: 18% | bioavailability [3]: 4.8% | Decrease in blood pressure [4]: 41% | Tmax [5]: 0.9 h | Vd [6]: 0.42 L/kg | half-life [7]: 1.5 h | Cmax [8]: 510 ng/mL | Tmax [9]: 1.1 h | AUC [10]: 2.38 µg/h/mL | AUC [11]: 6.65 µg/h/mL | Tmax [12]: 1.3 h | AUC [13]: 2.83 µg/h/mL | Vd [14]: 0.08 L/kg | Cmax [15]: 840 ng/mL | Ki [16]: 1.77 nM | clearance [17]: 0.85 mL/min | bioavailability [18]: 4.8% | bioavailability [19]: 10.3% | Cmax [20]: 1470 ng/mL | Decrease in blood pressure [21]: 10%
